According to ChEMBL document CHEMBL3588831, “Synthesis and in Vivo Evaluation of [123I]Melanin-Targeted Agents” (J Med Chem, 2015):

Legend:
[1] = Retention time of the compound by HPLC method; assay type: physicochemical
Brain [2] = experiment: Drug distribution in brain of C57BL/6J mouse bearing mouse B16F0 cells at 18 to 20 MBq, iv within 1 hr by SPECT imaging study; assay type: ADME, organism-based; details: in vivo
Outline: (§1)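 Female C57BL/6J mice bearing s.c. B16F0 tumors (11 days growth) received 18−20 MBq in 100 μL via lateral tail vein (n = 3). Isoflurane anesthesia (5% induction, 2−2.5% maintenance) on a 37 °C heating pad. Planar γ-camera imaging at 10−60 min (5 min frames), 3 and 6 h, 24, 48 and 72 h. Radioactivity localization assessed visually.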

Brain [3] = experiment: Drug distribution in brain of C57BL/6J mouse bearing mouse B16F0 cells at 18 to 20 MBq, iv measured over 72 hrs by SPECT imaging study; assay type: ADME, organism-based; details: in vivo; outline: as §1
[4] = Drug distribution in eyes of C57BL/6J mouse bearing mouse B16F0 cells at 18 to 20 MBq, iv measured over 72 hrs by SPECT imaging study; assay type: ADME, organism-based, Eye; details: in vivo
Outline: (§2)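 Female C57BL/6J mice (5–6 weeks) were inoculated s.c. on the left flank with 3 × 10^5 B16F0 cells in PBS and used after 11 days, with tumors 2–12 mm. Each received 18–20 MBq in 100 μL by lateral tail vein (n = 3 per tracer). Planar SPECT was done under isoflurane at 10–60 min, 3, 6, 24, 48 and 72 h. ROI pixel values were decay-corrected.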

[5] = Drug distribution in thyroid gland of C57BL/6J mouse bearing mouse B16F0 cells at 18 to 20 MBq, iv after 3 hrs by SPECT imaging study; assay type: ADME, organism-based; details: in vivo; outline: as §2
[6] = Drug distribution in thyroid gland of C57BL/6J mouse bearing mouse B16F0 cells at 18 to 20 MBq, iv after 72 hrs by SPECT imaging study; assay type: ADME, organism-based; details: in vivo; outline: as §2
[7] = Drug distribution in thyroid gland of C57BL/6J mouse bearing mouse B16F0 cells at 18 to 20 MBq, iv after 24 hrs by SPECT imaging study; assay type: ADME, organism-based; details: in vivo; outline: as §2

With `CCN(CC)CCNC(=O)c1cnc2cc([123I])ccc2n1` the Retention_time [1] was 15.7 min, the Drug uptake (Brain [2]) was “Active” and the Drug uptake (Brain [3]) was “Active”. For the same molecule, the Drug uptake [4] was “Active” and the Drug uptake [5] was “Active”.

In the case of `O=C1c2ccccc2CN1CC(=O)N1C[C@@H]2C[C@H]1CN2Cc1ccc([123I])cc1`, the Retention_time [1] is reported as 15.9 min, the Drug uptake (Brain [3]) is reported as “Not Active” and the Drug uptake [6] is reported as “Active”. The Drug uptake [4] was “Active”.

With `O=C(CN1Cc2ccccc2C1=O)N1CCCN(Cc2ccc([123I])cc2)CC1` the Retention_time [1] was 14.5 min, the Drug uptake (Brain [3]) was “Not Active” and the Drug uptake [6] was “Active”. The Drug uptake [4] was “Active”.

With `O=C(c1cccnc1)N1CCN(Cc2ccc([123I])cc2)CC1` the Retention_time [1] was 16 min, the Drug uptake [7] was “Active” and the Drug uptake (Brain [3]) was “Not Active”. For the same molecule, the Drug uptake [4] was “Active”.

In the case of `O=C(CN1Cc2ccccc2C1=O)N1CCN(Cc2ccc([123I])cc2)CC1`, the Retention_time [1] is reported as 17.3 min, the Drug uptake (Brain [3]) is reported as “Not Active” and the Drug uptake [4] is reported as “Active”.
